From ChEMBL document CHEMBL4431376, “CZ415, a Highly Selective mTOR Inhibitor Showing in Vivo Efficacy in a Collagen Induced Arthritis Model” (ACS Med Chem Lett, 2016)
pEC50, pIC50: −log10 of the molar value. Converted amounts (≈) assume the structure as drawn.

What was measured:
Cytochrome P450 2C19 = Cytochrome P450 2C19 (Homo sapiens, UniProt P33261); assay: Inhibition of CYP2C19 in human liver microsomes; format: ADME
[1] = Apparent permeability from apical to basolateral side in human CaCo2 cells; format: ADME, cell-based; conditions: Caco-2
Procedure, shortened: (§1)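 Caco-2 monolayer permeability, measured as Papp in the apical-to-basolateral and basolateral-to-apical directions.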

[2] = Mean residence time in Sprague-Dawley rat at 1 mg/kg, iv as bolus dose or 3 mg/kg, po administered through gavage by LC-MS/MS analysis; format: ADME, organism-based; conditions: in vivo
Procedure, shortened: (§2)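 Rats (n = 3 per route) given a 1 mg/kg intravenous bolus or 3 mg/kg as an oral solution. Vehicle was 5% DMSO/95% (10% Kleptose). Plasma concentration was followed over time to derive PK parameters and oral bioavailability. Clearance was also expressed relative to liver blood flow.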

[3] = Protein binding in rat plasma; format: ADME, cell-free; conditions: read-out: PPB (converted)
Procedure, shortened: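 Plasma protein binding was determined in rat, mouse and human plasma, expressed as % bound.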

[4] = Apparent permeability from basolateral to apical side in human CaCo2 cells; format: ADME, cell-based; conditions: Caco-2; procedure, shortened: as §1
[5] = Cmax in DBA/1 OlaHsd mouse immunized with bovine type2 collagen in Freund's complete adjuvant at 10 mg/kg, po bid administered starting on day 22 post immunization measured on day 31 post immunization; format: ADME, organism-based; parameters: dose 10 mg/kg, route oral; conditions: in vivo
Procedure, shortened: (§3)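 Blood drug levels were measured on study day 31 in CIA mice dosed at 10 mg/kg PO bid (n = 10), with vehicle 5% DMSO/95% (10% kleptose). AUC and Cmax were derived from these levels. Time above EC50 was judged against the human whole-blood IFNγ assay EC50 and the anti-CD3 mouse PK/PD EC50.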

Cytochrome P450 1A = biological target: T1, Cytochrome P450 1A (Homo sapiens, UniProt P04798+P05177); assay: Inhibition of CYP1A in human liver microsomes
T1 sequence (P04798 whole entry): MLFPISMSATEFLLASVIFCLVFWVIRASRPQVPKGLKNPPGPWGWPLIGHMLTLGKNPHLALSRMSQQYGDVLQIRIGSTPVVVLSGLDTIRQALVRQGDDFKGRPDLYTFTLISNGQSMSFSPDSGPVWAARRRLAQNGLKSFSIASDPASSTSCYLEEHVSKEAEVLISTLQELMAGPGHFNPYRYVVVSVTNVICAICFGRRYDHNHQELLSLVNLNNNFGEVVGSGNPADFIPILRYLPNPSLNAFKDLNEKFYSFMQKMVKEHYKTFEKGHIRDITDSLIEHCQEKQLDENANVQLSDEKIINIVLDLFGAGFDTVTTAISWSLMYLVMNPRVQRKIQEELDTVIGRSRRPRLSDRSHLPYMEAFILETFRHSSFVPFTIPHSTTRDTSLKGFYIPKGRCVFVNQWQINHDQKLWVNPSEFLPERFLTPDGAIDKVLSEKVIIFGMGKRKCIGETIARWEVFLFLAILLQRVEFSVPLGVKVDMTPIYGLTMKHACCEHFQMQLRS
T1 sequence (P05177 whole entry): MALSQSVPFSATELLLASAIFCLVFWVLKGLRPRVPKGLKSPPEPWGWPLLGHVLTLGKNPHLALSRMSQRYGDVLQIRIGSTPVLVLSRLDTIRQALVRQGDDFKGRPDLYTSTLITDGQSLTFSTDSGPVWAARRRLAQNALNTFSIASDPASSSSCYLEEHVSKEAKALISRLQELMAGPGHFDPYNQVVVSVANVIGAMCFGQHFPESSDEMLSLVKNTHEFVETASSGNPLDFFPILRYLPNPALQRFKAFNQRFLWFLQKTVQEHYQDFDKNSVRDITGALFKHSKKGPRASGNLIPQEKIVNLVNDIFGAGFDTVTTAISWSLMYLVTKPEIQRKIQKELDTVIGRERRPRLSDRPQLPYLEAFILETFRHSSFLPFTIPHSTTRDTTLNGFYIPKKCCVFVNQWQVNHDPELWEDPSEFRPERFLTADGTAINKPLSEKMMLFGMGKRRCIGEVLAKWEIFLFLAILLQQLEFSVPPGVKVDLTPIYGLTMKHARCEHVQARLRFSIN

[6] = Intrinsic clearance in pooled rat liver microsomes at 1 uM incubated up to 40 mins in presence of NADPH by LC-MS/MS analysis; format: ADME, Microsome
Procedure, shortened: (§4)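 Metabolic stability was assessed in liver microsomes (rat, dog, human) and hepatocytes (dog, human). Intrinsic clearance was calculated as μL/min/g liver.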

Mus musculus [7] = assay: Anti-inflammatory activity in DBA/1 OlaHsd mouse immunized with bovine type2 collagen in Freund's complete adjuvant assessed as reduction in AUC of clinical arthritis score at 10 mg/kg, po bid administered starting on day 22 post immunization until day 33 post immunization relative to control; format: functional; parameters: scale not given: the % may be the effect or the level left; conditions: in the assay text read “until day 34 post immunization” for “until day 33 post immunization”
Procedure, shortened: (§5)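 Semiestablished CIA design. Mice received bovine type II collagen at day 0 with a boost at day 21. Dosing at 10 mg/kg PO bid ran from day 22 to day 34, in 5% DMSO/95% (10% kleptose), n = 10 per group; normal controls n = 4. Paws were scored daily for erythema and swelling (0–5), summarized as AUC. Body weight was tracked over time.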

[8] = Solubility of compound in fasted state simulated intestinal fluid; format: physicochemical
Procedure, shortened: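 logD measured at pH 7.4. Kinetic solubility measured by CLND. Solubility also measured in FaSSIF and FeSSIF biorelevant media.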

Mus musculus [9] = species on record: Mus musculus; assay: animal or person; conditions: C57BL/6J
[10] = Intrinsic clearance in pooled dog liver microsomes at 1 uM incubated up to 40 mins in presence of NADPH by LC-MS/MS analysis; format: ADME, Canis lupus familiaris, Microsome; procedure, shortened: as §4
[11] = biological target: Voltage-gated inwardly rectifying potassium channel KCNH2 (Homo sapiens, UniProt Q12809); assay: Inhibition of human ERG expressed in HEK293 cells by whole cell patch clamp assay; format: cell-based
Procedure, shortened: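 hERG measured by whole-cell patch clamp in HEK293 cells, reported as IC50.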

[12] = Tmax in Sprague-Dawley rat at 3 mg/kg, po administered through gavage by LC-MS/MS analysis; format: ADME, organism-based; conditions: in vivo; procedure, shortened: as §2
[13] = Toxicity in DBA/1 OlaHsd mouse immunized with bovine type2 collagen in Freund's complete adjuvant assessed as body weight loss at 10 mg/kg, po bid administered starting on day 22 post immunization measured on day 26 post immunization; format: organism-based; conditions: in vivo; procedure, shortened: as §5
[14] = Cmax in Sprague-Dawley rat at 3 mg/kg, po administered through gavage by LC-MS/MS analysis; format: ADME, organism-based; parameters: dose 3 mg/kg, route oral; conditions: in vivo; procedure, shortened: as §2
[15] = AUC (0 to infinity) in Sprague-Dawley rat at 3 mg/kg, po administered through gavage by LC-MS/MS analysis; format: ADME, organism-based; parameters: dose 3 mg/kg, route oral, time infinity; conditions: in vivo; procedure, shortened: as §2
[16] = AUC in DBA/1 OlaHsd mouse immunized with bovine type2 collagen in Freund's complete adjuvant at 10 mg/kg, po bid administered starting on day 22 post immunization measured on day 31 post immunization; format: ADME, organism-based; conditions: in vivo; procedure, shortened: as §3
[17] = Intrinsic clearance in pooled cryopreserved human hepatocytes at 1 uM incubated up to 90 mins by LC-MS/MS analysis; format: ADME, cell-based, Hepatocyte; conditions: 1.5 h; procedure, shortened: as §4
Cytochrome P450 2C9 = Cytochrome P450 2C9 (Homo sapiens, UniProt P11712); assay: Inhibition of CYP2C9 in human liver microsomes; format: ADME
[18] = Plasma clearance in Sprague-Dawley rat at 1 mg/kg, iv as bolus dose or 3 mg/kg, po administered through gavage measured up to 8 hrs by LC-MS/MS analysis; format: ADME, organism-based; procedure, shortened: as §2
[19] = Cmax in Sprague-Dawley rat at 1 mg/kg, iv as bolus dose by LC-MS/MS analysis; format: ADME, organism-based; parameters: dose 1 mg/kg, route intravenous; conditions: in vivo; procedure, shortened: as §2
[20] = AUC (0 to infinity) in Sprague-Dawley rat at 1 mg/kg, iv as bolus dose by LC-MS/MS analysis; format: ADME, organism-based; parameters: dose 1 mg/kg, route intravenous, time infinity; conditions: in vivo; procedure, shortened: as §2

Cytochrome P450 2C9, sequence (P11712 whole entry): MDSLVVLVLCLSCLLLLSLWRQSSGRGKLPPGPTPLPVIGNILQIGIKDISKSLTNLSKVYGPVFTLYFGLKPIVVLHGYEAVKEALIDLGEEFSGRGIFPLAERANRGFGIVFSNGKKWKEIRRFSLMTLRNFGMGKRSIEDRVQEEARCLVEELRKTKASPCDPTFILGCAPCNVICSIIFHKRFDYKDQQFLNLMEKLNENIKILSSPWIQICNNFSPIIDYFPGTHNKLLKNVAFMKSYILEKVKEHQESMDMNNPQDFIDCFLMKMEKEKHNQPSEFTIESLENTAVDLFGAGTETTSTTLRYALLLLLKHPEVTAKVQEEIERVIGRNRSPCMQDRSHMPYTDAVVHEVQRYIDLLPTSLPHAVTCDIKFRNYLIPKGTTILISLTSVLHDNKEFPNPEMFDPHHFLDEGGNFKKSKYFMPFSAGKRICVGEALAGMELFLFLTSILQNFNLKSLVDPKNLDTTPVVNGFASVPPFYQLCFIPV
Voltage-gated inwardly rectifying potassium channel KCNH2, sequence (Q12809 whole entry): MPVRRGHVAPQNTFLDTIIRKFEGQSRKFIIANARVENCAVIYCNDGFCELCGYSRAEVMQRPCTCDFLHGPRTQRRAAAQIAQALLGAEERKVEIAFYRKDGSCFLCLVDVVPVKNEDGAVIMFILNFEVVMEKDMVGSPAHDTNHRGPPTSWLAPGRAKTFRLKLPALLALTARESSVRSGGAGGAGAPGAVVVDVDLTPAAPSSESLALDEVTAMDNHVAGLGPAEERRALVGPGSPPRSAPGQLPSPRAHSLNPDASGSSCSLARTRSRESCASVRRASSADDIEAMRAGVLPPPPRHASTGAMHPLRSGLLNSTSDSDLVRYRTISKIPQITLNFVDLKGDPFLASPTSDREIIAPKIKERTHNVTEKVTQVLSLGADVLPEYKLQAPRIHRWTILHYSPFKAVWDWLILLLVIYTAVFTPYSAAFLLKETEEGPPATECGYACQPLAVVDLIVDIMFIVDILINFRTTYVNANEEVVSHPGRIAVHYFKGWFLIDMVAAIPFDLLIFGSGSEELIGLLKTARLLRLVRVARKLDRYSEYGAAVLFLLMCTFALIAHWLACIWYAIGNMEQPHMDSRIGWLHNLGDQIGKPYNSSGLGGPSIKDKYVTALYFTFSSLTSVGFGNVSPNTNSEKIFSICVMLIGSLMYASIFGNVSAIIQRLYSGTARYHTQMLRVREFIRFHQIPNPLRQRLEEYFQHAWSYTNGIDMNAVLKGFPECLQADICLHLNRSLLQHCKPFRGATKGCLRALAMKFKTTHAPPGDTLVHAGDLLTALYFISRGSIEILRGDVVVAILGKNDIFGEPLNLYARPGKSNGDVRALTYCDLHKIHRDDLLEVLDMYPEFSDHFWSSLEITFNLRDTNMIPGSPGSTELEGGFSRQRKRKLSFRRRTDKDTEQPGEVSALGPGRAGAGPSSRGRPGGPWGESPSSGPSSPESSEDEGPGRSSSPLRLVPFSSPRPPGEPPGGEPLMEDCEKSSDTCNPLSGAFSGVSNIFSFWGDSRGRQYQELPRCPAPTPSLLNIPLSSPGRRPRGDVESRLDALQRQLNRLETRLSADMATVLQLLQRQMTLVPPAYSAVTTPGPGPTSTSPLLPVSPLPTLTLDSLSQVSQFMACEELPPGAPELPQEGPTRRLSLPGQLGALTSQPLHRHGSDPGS
Cytochrome P450 2C19, sequence (P33261 whole entry): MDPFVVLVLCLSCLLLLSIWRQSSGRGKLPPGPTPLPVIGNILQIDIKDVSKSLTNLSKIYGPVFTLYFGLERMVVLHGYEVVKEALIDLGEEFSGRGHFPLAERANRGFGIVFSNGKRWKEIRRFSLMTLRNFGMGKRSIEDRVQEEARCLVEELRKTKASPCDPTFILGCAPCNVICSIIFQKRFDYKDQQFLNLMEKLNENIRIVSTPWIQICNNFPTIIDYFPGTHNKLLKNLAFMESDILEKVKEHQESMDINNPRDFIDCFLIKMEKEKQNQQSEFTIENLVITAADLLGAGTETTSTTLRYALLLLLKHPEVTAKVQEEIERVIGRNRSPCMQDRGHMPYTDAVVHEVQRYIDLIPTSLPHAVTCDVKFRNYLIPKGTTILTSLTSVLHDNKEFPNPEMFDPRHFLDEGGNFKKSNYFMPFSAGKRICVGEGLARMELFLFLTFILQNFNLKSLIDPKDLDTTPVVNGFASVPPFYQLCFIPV

inhibition (INH) (Cytochrome P450 2C19): Not Active | Papp A→B [1]: 0.047 ×10⁻⁶ cm/s | MRT [2]: 66 min | fraction unbound [3]: 0.31 | Papp B→A [4]: 0.102 ×10⁻⁶ cm/s | Cmax [5]: 1700 nM | inhibition (INH) (Cytochrome P450 1A): Not Active | CLH [6]: < 0.6 µL/min/g | solubility [8]: 11.1 µg/mL (≈ 24.2 µM) | pEC50 (Mus musculus [9]): 6.66 | CLH [10]: < 1.1 µL/min/g | Tmax [12]: 30 min | Cmax [14]: 430 nM | AUC(0-inf) [15]: 1 µM·h | AUC [16]: 14 µM·h | CLH [17]: <= 0.5 microL/min/g | inhibition (INH) (Cytochrome P450 2C9): Not Active | clearance [18]: 49 mL/min/kg | Cmax [19]: 710 nM | AUC(0-inf) [20]: 0.76 µM·h
SMILES: CCNC(=O)Nc1ccc(-c2nc(N3CCOC[C@@H]3C)c3c(n2)C(C)(C)S(=O)(=O)C3)cc1
Activity (Mus musculus [7]): 59% | pIC50 [11]: 4.32 | Activity [13]: Non-Toxic
